Experimental data: ChEMBL document CHEMBL2177081, “Orally active metabotropic glutamate subtype 2 receptor positive allosteric modulators: structure-activity relationships and assessment in a rat model of nicotine dependence” (J Med Chem, 2012)

Key:
[1] = tested on: Rattus norvegicus; assay: Volume of distribution in rat at 10 mg/kg, ip; type: ADME, organism-based; set-up: dose 10 mg/kg, route intraperitoneal; conditions: in vivo
Summary of the method: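 Intraperitoneal dose of 10 mg/kg in rats, given as sodium salt in sterile water; plasma PK parameters including volume of distribution.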

[2] = tested on: Rattus norvegicus; assay: (§1) Cmax in rat at 10 mg/kg, ip; type: ADME, organism-based; set-up: dose 10 mg/kg, route intraperitoneal; conditions: in vivo
Summary of the method: (§2)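 Intraperitoneal dosing in rats at 10 mg/kg, sodium salt form, sterile water vehicle. Cmax is the maximum compound concentration detected in plasma, and terminal half-life was derived from the plasma profile.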

[3] = tested on: Rattus norvegicus; assay: Tmax in rat at 10 mg/kg, po; type: ADME, organism-based; set-up: dose 10 mg/kg, route oral; conditions: in vivo
[4] = tested on: Rattus norvegicus; assay: AUC (0 to t) in rat at 10 mg/kg, po; type: ADME, organism-based, Plasma; set-up: dose 10 mg/kg, route oral; conditions: in vivo
Summary of the method: (§3)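 Sodium salt given orally at 10 mg/kg in sterile water to rats, n = 3 (n = 5 for one compound). Plasma was sampled over time for Cmax, Tmax, AUC(0–t), t1/2 and oral bioavailability. Brain and plasma were harvested at or near Tmax to measure levels and the brain:plasma ratio.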

[5] = tested on: Rattus norvegicus; assay: AUC (0 to t) in rat at 10 mg/kg, ip; type: ADME, organism-based, Plasma; set-up: dose 10 mg/kg, route intraperitoneal; conditions: in vivo
[6] = tested on: Rattus norvegicus; assay: Volume of distribution in rat at 10 mg/kg, po; type: ADME, organism-based; set-up: dose 10 mg/kg, route oral; conditions: in vivo
Summary of the method: (§4)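 Rats dosed orally at 10 mg/kg as sodium salts in sterile water, n = 3 (n = 5 for one compound). Plasma sampled for PK parameters; brain and plasma harvested at or near Tmax for levels and brain:plasma ratio.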

[7] = tested on: Rattus norvegicus; assay: Cmax in rat at 10 mg/kg, po; type: ADME, organism-based; set-up: dose 10 mg/kg, route oral; conditions: in vivo
Summary of the method: (§5)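 Sodium salts were given to rats by oral dose at 10 mg/kg in sterile water, with n = 3 or 5 animals per compound. Plasma concentration was measured over time to give Cmax, Tmax, terminal half-life and oral bioavailability (F). Brain and plasma were taken at or near Tmax.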

[8] = tested on: Rattus norvegicus; assay: AUC (0 to t) in rat at 2 mg/kg, iv; type: ADME, organism-based, Plasma; set-up: dose 2 mg/kg, route intravenous; conditions: in vivo
[9] = tested on: Rattus norvegicus; assay: Volume of distribution in rat at 2 mg/kg, iv; type: ADME, organism-based; set-up: dose 2 mg/kg, route intravenous; conditions: in vivo
Summary of the method: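 Intravenous dose of 2 mg/kg in rats, given as sodium salt in sterile water; plasma PK parameters including volume of distribution.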

[10] = tested on: Brain; assay: Drug level in rat brain at 10 mg/kg, po; type: ADME, organism-based; set-up: dose 10 mg/kg, route oral; conditions: in vivo, read-out: Drug uptake; summary of the method: as §3
[11] = tested on: Plasma; assay: Plasma concentration in rat at 10 mg/kg, po; type: ADME, organism-based; set-up: dose 10 mg/kg, route oral; conditions: in vivo; summary of the method: as §4
[12] = tested on: Rattus norvegicus; assay: Cmax in rat at 2 mg/kg, iv; type: ADME, organism-based; set-up: dose 2 mg/kg, route intravenous; conditions: in vivo
Summary of the method: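 Rats received sodium salts intravenously at 2 mg/kg in sterile water. Cmax is the maximum compound concentration detected in plasma, and terminal half-life was derived from the plasma concentration–time profile.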

[13] = tested on: Rattus norvegicus; assay: Oral bioavailability in rat at 10 mg/kg; type: ADME, organism-based; conditions: in vivo; summary of the method: as §5
[14] = tested on: Rattus norvegicus; assay: Ratio of drug level in brain to plasma in rat at 10 mg/kg, po
[15] = as §1; type: ADME, organism-based; set-up: dose 10 mg/kg, route intraperitoneal; conditions: in vivo; summary of the method: as §2

| Structure (SMILES) | Vd [1] [mL] | Cmax [2] [nM] | Tmax [3] [min] | AUCt [4] [µM·h] | AUCt [5] [µM·h] | Vd [6] [mL] | Cmax [7] [nM] | AUCt [8] [µM·h] | Vd [9] [mL] | concentration [10] [nM] | concentration [11] [nM] | Cmax [12] [nM] | F [13] [%] | BPR [14] | Cmax [15] [nM] |
| --- | --- | --- | --- | --- | --- | --- | --- | --- | --- | --- | --- | --- | --- | --- | --- |
| O=C([O-])c1cc(-c2cccc(-c3ccc4c(c3)CN(C3CCCC3)C4=O)c2)ccc1Cl.[Na+] | 21.2 | 2000 | 30 | 2.67 | 3.23 | 96.2 | 400 |  |  |  |  |  |  |  |  |
| O=C([O-])c1cc(-c2cccc(COc3ccc4c(c3)CN(C3CCCC3)C4=O)c2)ccc1O.[Na+] |  |  | 30 | 7.1 |  | 28 | 1600 | 2.57 | 4.3 | 7.1 | 210 | 3900 | 109.2 | 0.0335 |  |
| COc1ccc(C(=O)[O-])cc1-c1cccc(COc2ccc3c(c2)CN(C2CCCC2)C3=O)c1.[Na+] |  |  | 30 | 12 |  | 10875.2 | 4000 | 6.7 | 4620 | 180 | 1460 | 5600 | 84.8 | 0.13 |  |
| O=C([O-])c1cc(-c2cccc(COc3ccc4c(=O)n(C5CC5)sc4c3)c2)ccc1Cl.[Na+] | 2.4 |  | 60 | 61.5 | 25.8 | 4.1 | 8500 |  |  | 30 | 800 |  |  | 0.04 | 9600 |
| O=C([O-])c1cc(-c2cccc(COc3ccc4c(c3)CN(C3CCCC3)C4=O)c2)ccc1Cl.[Na+] |  |  |  | 42.5 |  | 3 | 3000 | 11.8 | 0.6 |  |  | 28200 | 71.4 | 0.039 |  |
